Test results as given in ChEMBL document CHEMBL1125847, “Interaction of GTP derivatives with cellular and oncogenic ras-p21 proteins” (J Med Chem, 1991).

Key:
[1] = target: GTPase HRas (Homo sapiens) (UniProt P01112); assay: Inhibitory [3H]GDP concentration against cellular p21 Ha-ras
How it was run: (§1)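 Filter-binding competition: GDP-bound Ha-ras p21 (1 μM; 1 μg) with [3H]GDP (3 μM per footnote, 2 μM in methods) plus analogue over a concentration range, in 50 mM Tris-HCl pH 7.5, 10 mM DTT, 0.5 mM MgCl2, 100 mM NH4Cl, 5 mM EDTA, 45 min, 37 °C. Quenched with cold Mg2+, filtered through nitrocellulose, counted. Krel = [3H]GDP concentration/analogue concentration at 50% inhibition.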

[2] = target: GTPase HRas (Homo sapiens) (UniProt P01112); assay: Inhibitory [3H]GDP concentration against oncogenic Ha-ras protein (p21 Leu-61); how it was run: as §1

Chain of GTPase HRas (Homo sapiens) (P01112 whole entry, looked up): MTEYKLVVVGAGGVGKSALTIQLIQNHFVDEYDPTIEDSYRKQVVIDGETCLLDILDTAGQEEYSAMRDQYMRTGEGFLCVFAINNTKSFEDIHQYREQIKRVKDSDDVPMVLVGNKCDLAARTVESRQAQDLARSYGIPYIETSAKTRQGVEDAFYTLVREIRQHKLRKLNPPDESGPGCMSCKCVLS

Compound	K rel [1]	K rel [2]
O=P(O)(O)OP(=O)(O)OP(=O)(O)OC[C@@H]1OC(n2cnc3c(O)nc(Nc4ccc(Br)cc4)nc32)[C@@H](O)[C@H]1O (stereo not given in full)	2.28	2.1
O=P(O)(O)OP(=O)(O)OP(=O)(O)OC[C@@H]1OC(n2cnc3c(O)nc(NCCCCc4ccccc4)nc32)[C@@H](O)[C@H]1O (stereo not given in full)	1.19	1.1
Nc1nc(O)c2ncn(C3OC(COP(=O)(O)OP(=O)(O)OP(=O)(O)O)CC3O)c2n1 (stereo not given)	0.85	0.85
Nc1nc(O)c2ncn([C@H]3O[C@@H](COP(=O)(O)OP(=O)(O)OP(=O)(O)O)[C@H](O)[C@@H]3O)c2n1	1.1	1.2
O=P(O)(O)OP(=O)(O)OP(=O)(O)OC[C@@H]1OC(n2cnc3c(O)nc(Nc4ccc(F)cc4)nc32)[C@@H](O)[C@H]1O (stereo not given in full)	1.77	2.38
O=P(O)(O)OP(=O)(O)OP(=O)(O)OC[C@@H]1OC(n2cnc3c(O)ncnc32)[C@@H](O)[C@H]1O (stereo not given in full)	0.11	0.09
Nc1nc(O)c2ccn(C3O[C@@H](COP(=O)(O)OP(=O)(O)OP(=O)(O)O)[C@H](O)[C@@H]3O)c2n1 (stereo not given in full)	0.08	0.05
Nc1nc(O)c2ncn(COC(CO)COP(=O)(O)OP(=O)(O)OP(=O)(O)O)c2n1 (stereo not given)	0.0014	0.0018
Cc1ccc(Nc2nc(O)c3ncn(C4O[C@@H](COP(=O)(O)OP(=O)(O)OP(=O)(O)O)[C@H](O)[C@@H]4O)c3n2)cc1 (stereo not given in full)	1.14	1.34
Nc1nc2c(ncn2[C@H]2CC[C@@H](COP(=O)(O)OP(=O)(O)OP(=O)(O)O)O2)c(=O)[nH]1	0.28	0.18
CN1CN(C2O[C@@H](COP(=O)(O)OP(=O)(O)OP(=O)(O)O)[C@H](O)[C@@H]2O)c2nc(N)nc(O)c21 (stereo not given in full)	0.0024	0.002
CCCCNc1nc(O)c2ncn(C3O[C@@H](COP(=O)(O)OP(=O)(O)OP(=O)(O)O)[C@H](O)[C@@H]3O)c2n1 (stereo not given in full)	0.59	0.68
CCCCc1ccc(Nc2nc(O)c3ncn(C4O[C@@H](COP(=O)(O)OP(=O)(O)OP(=O)(O)O)[C@H](O)[C@@H]4O)c3n2)cc1 (stereo not given in full)	3.3	6
Nc1nc2c(ncn2COCCOP(=O)(O)OP(=O)(O)OP(=O)(O)O)c(=O)[nH]1	0.0012	0.0011
O=P(O)(O)OP(=O)(O)OP(=O)(O)OC[C@@H]1OC(n2cnc3c(O)nc(Br)nc32)[C@@H](O)[C@H]1O (stereo not given in full)	0.04	0.05
